Data reported in ChEMBL document CHEMBL3272355, “Structure--activity relationships in cephalosporins prepared from penicillins. 1. 7beta-Acylamino derivatives of 3-benzyl- and 3-(3-pyridylmethyl)ceph-3-em-4-carboxylic acids” (1977).
Converted amounts (≈) assume the structure as drawn.

Assays:
Shigella sonnei = assay: Antibacterial activity against Shigella sonnei assessed as growth inhibition after 18 hrs by serial dilution method; type: functional
Outline: (§1)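 Agar dilution MIC: serial dilutions in nutrient agar, each spot-inoculated with 0.001 mL of undiluted overnight broth culture. MIC read after 18 h incubation at 37 °C.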

Proteus mirabilis = assay: Antibacterial activity against Proteus mirabilis assessed as growth inhibition after 18 hrs by serial dilution method; type: functional; outline: as §1
Escherichia coli = assay: Antibacterial activity against Escherichia coli assessed as growth inhibition after 18 hrs by serial dilution method; type: functional; outline: as §1
Staphylococcus aureus [1] = assay: Antibacterial activity against beta-lactamase producing benzylpenicillin-resistant Staphylococcus aureus Russell assessed as growth inhibition after 18 hrs by serial dilution method; type: functional
Staphylococcus aureus [2] = assay: Antibacterial activity against Staphylococcus aureus Oxford assessed as growth inhibition after 18 hrs by serial dilution method; type: functional; outline: as §1
Klebsiella aerogenes = assay: Antibacterial activity against Klebsiella aerogenes assessed as growth inhibition after 18 hrs by serial dilution method; type: functional; outline: as §1
Salmonella typhi = assay: Antibacterial activity against Salmonella typhi assessed as growth inhibition after 18 hrs by serial dilution method; type: functional, Salmonella enterica subsp. enterica serovar Typhi; conditions: Salmonella enterica

Structure (SMILES)	MIC (Shigella sonnei) [µg/mL]	MIC (Proteus mirabilis) [µg/mL]	MIC (Escherichia coli) [µg/mL]	MIC (Staphylococcus aureus [1]) [µg/mL]	MIC (Staphylococcus aureus [2]) [µg/mL]	MIC (Klebsiella aerogenes) [µg/mL]	MIC (Salmonella typhi) [µg/mL]
O=C(O)C1=C(Cc2ccccc2)CS[C@@H]2[C@H](NC(=O)[C@H](O)c3ccccc3)C(=O)N12	50 (≈ 118 µM)	> 500	125 (≈ 294 µM)	12.5 (≈ 29.4 µM)	0.12 (≈ 0.283 µM)	50 (≈ 118 µM)	50 (≈ 118 µM)
O=C(Cc1cccs1)N[C@@H]1C(=O)N2C(C(=O)[O-])=C(C[n+]3ccccc3)CS[C@H]12 [CEPHALORIDINE]	1.25 (≈ 3.01 µM)	5 (≈ 12 µM)	5 (≈ 12 µM)	1.25 (≈ 3.01 µM)	0.02 (≈ 0.0481 µM)	2.5 (≈ 6.02 µM)	1.25 (≈ 3.01 µM)
O=C(COc1ccccc1)N[C@@H]1C(=O)N2C(C(=O)O)=C(Cc3ccccc3)CS[C@H]12	> 500	500 (≈ 1180 µM)	> 500	0.12 (≈ 0.283 µM)	0.02 (≈ 0.0471 µM)	> 500	> 500
CC(=O)N[C@@H]1C(=O)N2C(C(=O)O)=C(Cc3ccccc3)CS[C@H]12	> 500	> 500	> 500	2.5 (≈ 7.52 µM)	0.5 (≈ 1.5 µM)	> 500	500 (≈ 1500 µM)
N[C@@H](C(=O)N[C@@H]1C(=O)N2C(C(=O)O)=C(Cc3ccccc3)CS[C@H]12)c1ccccc1	25 (≈ 59 µM)	50 (≈ 118 µM)	25 (≈ 59 µM)	2.5 (≈ 5.9 µM)	0.1 (≈ 0.236 µM)	25 (≈ 59 µM)	25 (≈ 59 µM)
CC1=C(C(=O)O)N2C(=O)[C@@H](NC(=O)[C@H](N)c3ccccc3)[C@H]2SC1 [CEPHALEXIN ANHYDROUS]	5 (≈ 14.4 µM)	12.5 (≈ 36 µM)	12.5 (≈ 36 µM)	5 (≈ 14.4 µM)	1.25 (≈ 3.6 µM)	5 (≈ 14.4 µM)	5 (≈ 14.4 µM)
O=C(Cc1cccs1)N[C@@H]1C(=O)N2C(C(=O)O)=C(Cc3cccnc3)CS[C@H]12	25 (≈ 60.2 µM)	25 (≈ 60.2 µM)	25 (≈ 60.2 µM)	10 (≈ 24.1 µM)	0.05 (≈ 0.12 µM)	25 (≈ 60.2 µM)	5 (≈ 12 µM)
O=C(O)C1=C(Cc2cccnc2)CS[C@@H]2[C@H](NC(=O)[C@H](O)c3ccccc3)C(=O)N12	2.5 (≈ 5.88 µM)	5 (≈ 11.8 µM)	2.5 (≈ 5.88 µM)	12.5 (≈ 29.4 µM)	0.25 (≈ 0.588 µM)	2.5 (≈ 5.88 µM)	2.5 (≈ 5.88 µM)
N#CCC(=O)N[C@@H]1C(=O)N2C(C(=O)O)=C(Cc3ccccc3)CS[C@H]12	500 (≈ 1400 µM)	> 500	500 (≈ 1400 µM)	0.5 (≈ 1.4 µM)	0.12 (≈ 0.336 µM)	> 500	250 (≈ 700 µM)
N[C@@H](C(=O)N[C@@H]1C(=O)N2C(C(=O)O)=C(Cc3ccccc3)CS[C@H]12)C1CC1	> 250	> 250	> 250	12.5 (≈ 32.3 µM)	5 (≈ 12.9 µM)	> 250	> 250
O=C(O)C1=C(Cc2ccccc2)CS[C@@H]2[C@H](NC(=O)C(C(=O)Oc3ccccc3)c3ccccc3)C(=O)N12 (some centres undefined)	> 100	50 (≈ 94.6 µM)	> 100	25 (≈ 47.3 µM)	2.5 (≈ 4.73 µM)	> 100	> 100
O=C(O)CSCC(=O)N[C@@H]1C(=O)N2C(C(=O)O)=C(Cc3ccccc3)CS[C@H]12	250 (≈ 592 µM)	125 (≈ 296 µM)	> 500	25 (≈ 59.2 µM)	5 (≈ 11.8 µM)	> 500	250 (≈ 592 µM)
O=C(Cn1ncnn1)N[C@@H]1C(=O)N2C(C(=O)O)=C(Cc3ccccc3)CS[C@H]12	125 (≈ 312 µM)	125 (≈ 312 µM)	> 500	1.25 (≈ 3.12 µM)	0.12 (≈ 0.3 µM)	500 (≈ 1250 µM)	> 500
O=C(Cc1cccs1)N[C@@H]1C(=O)N2C(C(=O)O)=C(Cc3ccccc3)CS[C@H]12	200 (≈ 482 µM)	> 200	200 (≈ 482 µM)	10 (≈ 24.1 µM)	0.05 (≈ 0.121 µM)	> 200	200 (≈ 482 µM)
CC(=O)OCC1=C(C(=O)O)N2C(=O)[C@@H](NC(=O)Cc3cccs3)[C@H]2SC1 [CEPHALOTHIN]	5 (≈ 12.6 µM)	5 (≈ 12.6 µM)	5 (≈ 12.6 µM)	0.5 (≈ 1.26 µM)	0.12 (≈ 0.303 µM)	5 (≈ 12.6 µM)	12.5 (≈ 31.5 µM)
O=C(O)C1=C(Cc2cccnc2)CS[C@@H]2[C@H](NC(=O)C(C(=O)Oc3ccccc3)c3cccs3)C(=O)N12 (some centres undefined)	12.5 (≈ 23.3 µM)	12.5 (≈ 23.3 µM)	12.5 (≈ 23.3 µM)	–	12.5 (≈ 23.3 µM)	12.5 (≈ 23.3 µM)	50 (≈ 93.4 µM)
N[C@@H](C(=O)N[C@@H]1C(=O)N2C(C(=O)O)=C(Cc3cccnc3)CS[C@H]12)c1ccccc1	2.5 (≈ 5.89 µM)	5 (≈ 11.8 µM)	2.5 (≈ 5.89 µM)	2.5 (≈ 5.89 µM)	0.25 (≈ 0.589 µM)	2.5 (≈ 5.89 µM)	1.25 (≈ 2.94 µM)
O=C(Cc1ccncc1)N[C@@H]1C(=O)N2C(C(=O)O)=C(Cc3ccccc3)CS[C@H]12	50 (≈ 122 µM)	100 (≈ 244 µM)	50 (≈ 122 µM)	5 (≈ 12.2 µM)	0.05 (≈ 0.122 µM)	100 (≈ 244 µM)	50 (≈ 122 µM)
O=C(CSc1ccncc1)N[C@@H]1C(=O)N2C(C(=O)O)=C(Cc3ccccc3)CS[C@H]12	250 (≈ 566 µM)	250 (≈ 566 µM)	250 (≈ 566 µM)	2.5 (≈ 5.66 µM)	0.05 (≈ 0.113 µM)	> 500	250 (≈ 566 µM)
NC(C(=O)N[C@@H]1C(=O)N2C(C(=O)O)=C(Cc3cccnc3)CS[C@H]12)c1cccs1 (some centres undefined)	5 (≈ 11.6 µM)	12.5 (≈ 29 µM)	12.5 (≈ 29 µM)	5 (≈ 11.6 µM)	0.5 (≈ 1.16 µM)	5 (≈ 11.6 µM)	2.5 (≈ 5.81 µM)
C[C@@H](N)C(=O)N[C@@H]1C(=O)N2C(C(=O)O)=C(Cc3ccccc3)CS[C@H]12	> 100	> 100	> 100	10 (≈ 27.7 µM)	5 (≈ 13.8 µM)	> 100	> 100
CCSCC(=O)N[C@@H]1C(=O)N2C(C(=O)O)=C(Cc3ccccc3)CS[C@H]12	> 125	> 125	> 125	1.25 (≈ 3.18 µM)	0.12 (≈ 0.306 µM)	> 125	125 (≈ 318 µM)
O=C(COc1ccccc1)N[C@@H]1C(=O)N2C(C(=O)O)=C(Cc3cccnc3)CS[C@H]12	500 (≈ 1180 µM)	125 (≈ 294 µM)	500 (≈ 1180 µM)	0.12 (≈ 0.282 µM)	0.02 (≈ 0.047 µM)	500 (≈ 1180 µM)	500 (≈ 1180 µM)
N[C@@H](C(=O)N[C@@H]1C(=O)N2C(C(=O)O)=C(Cc3cccnc3)CS[C@H]12)C1CC1	250 (≈ 644 µM)	500 (≈ 1290 µM)	500 (≈ 1290 µM)	12.5 (≈ 32.2 µM)	5 (≈ 12.9 µM)	250 (≈ 644 µM)	250 (≈ 644 µM)
N[C@@H](C(=O)N[C@@H]1C(=O)N2C(C(=O)O)=C(Cc3ccccc3)CS[C@H]12)c1ccc(O)cc1	12.5 (≈ 28.4 µM)	25 (≈ 56.9 µM)	12.5 (≈ 28.4 µM)	1.25 (≈ 2.84 µM)	0.12 (≈ 0.273 µM)	5 (≈ 11.4 µM)	5 (≈ 11.4 µM)
O=C(O)C1=C(Cc2ccccc2)CS[C@@H]2[C@H](NC(=O)C(F)(F)F)C(=O)N12	> 500	500 (≈ 1290 µM)	> 500	12.5 (≈ 32.4 µM)	2.5 (≈ 6.47 µM)	> 500	> 500
CCSCC(=O)N[C@@H]1C(=O)N2C(C(=O)O)=C(Cc3cccnc3)CS[C@H]12	50 (≈ 127 µM)	25 (≈ 63.5 µM)	50 (≈ 127 µM)	1.25 (≈ 3.18 µM)	0.05 (≈ 0.127 µM)	50 (≈ 127 µM)	50 (≈ 127 µM)
O=C(Cc1ccncc1)N[C@@H]1C(=O)N2C(C(=O)O)=C(Cc3cccnc3)CS[C@H]12	25 (≈ 60.9 µM)	10 (≈ 24.4 µM)	25 (≈ 60.9 µM)	25 (≈ 60.9 µM)	0.12 (≈ 0.292 µM)	10 (≈ 24.4 µM)	10 (≈ 24.4 µM)
NC(CC(=O)N[C@@H]1C(=O)N2C(C(=O)O)=C(Cc3cccnc3)CS[C@H]12)C1CC=CCC1 (mixture of isomers)	125	250	125	1.25	0.5	125	125
O=C(CSc1ccncc1)N[C@@H]1C(=O)N2C(C(=O)O)=C(Cc3cccnc3)CS[C@H]12	25 (≈ 56.5 µM)	100 (≈ 226 µM)	25 (≈ 56.5 µM)	1 (≈ 2.26 µM)	< 0.02	5 (≈ 11.3 µM)	10 (≈ 22.6 µM)
